Calls of active or inactive are those of the source. The rule behind the calls is not given here.

4 molecules from ChEMBL document CHEMBL4266041, “Hydroxybiphenylamide GroEL/ES Inhibitors Are Potent Antibacterials against Planktonic and Biofilm Forms of Staphylococcus aureus” (J Med Chem, 2018) can be followed below.

Series [1] has as its target T1, E. coli GroEL/ES (Escherichia coli, UniProt P0A6F5). Briefly: Inhibition of Escherichia coli GroEL expressed in Escherichia coli DH5alpha/Escherichia coli GroES expressed in Escherichia coli BL21 (DE3) assessed as reduction in GroEL/GroES-mediated denatured MDH refolding after 20 to 40 mins by spectrometric analysis. In a few lines:
(§1)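 Uses E. coli GroEL/ES with a denatured MDH or rhodanese reporter. GroEL first forms a binary complex with the denatured reporter. Refolding is started by adding ATP and GroES, then reporter enzyme activity is read. DMSO is the negative control. IC50 values from replicate curves are log-averaged after ROUT outlier screening.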

In series [2] the target is T1, E. coli GroEL/ES. Briefly: Inhibition of Escherichia coli GroEL expressed in Escherichia coli DH5alpha/Escherichia coli GroES expressed in Escherichia coli BL21 (DE3) assessed as reduction in GroEL/GroES-mediated denatured rhodanese refolding after 45 mins by spectrometric analysis. In a few lines: as §1
The test system of series [3] is Staphylococcus aureus. Put plainly: Antibacterial activity against Staphylococcus aureus ATCC 25923 after 6 to 8 hrs by bacterial proliferation assay. The format is functional, organism-based.
Series [4] concerns the target T2, Thiosulfate sulfurtransferase (Homo sapiens, UniProt Q16762).
T2 sequence (Q16762 whole entry): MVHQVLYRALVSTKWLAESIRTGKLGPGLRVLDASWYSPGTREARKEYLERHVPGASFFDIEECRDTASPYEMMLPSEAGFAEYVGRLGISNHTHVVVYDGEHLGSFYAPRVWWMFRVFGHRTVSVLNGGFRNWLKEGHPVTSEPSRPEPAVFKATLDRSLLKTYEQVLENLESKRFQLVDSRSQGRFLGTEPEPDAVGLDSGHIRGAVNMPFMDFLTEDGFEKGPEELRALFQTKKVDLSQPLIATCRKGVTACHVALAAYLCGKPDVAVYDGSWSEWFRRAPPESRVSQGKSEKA
Briefly: Inhibition of refolded rhodanese (unknown origin) preincubated with Escherichia coli GroEL/GroES for 60 mins in absence of compound followed by compound addition by spectrometric analysis.

Series [5] in a line: Inhibition of refolded MDH (unknown origin) preincubated with Escherichia coli GroEL/GroES for 45 mins in absence of compound followed by compound addition and measured for 20 to 35 mins by spectrometric analysis.
The next series has as its system Enterococcus faecium. Briefly: Antibacterial activity against Enterococcus faecium ATCC 19434 after 24 hrs by bacterial proliferation assay. The format is functional, organism-based. As to conditions: ATCC 19434, 24 h.
The test system of series [6] is Staphylococcus aureus. Briefly: Antibacterial activity against methicillin-resistant Staphylococcus aureus ATCC BAA-44 after 6 to 8 hrs by bacterial proliferation assay. The format is functional, organism-based. As to conditions: Staphylococcus aureus, ATCC BAA-44.
In another series the test system is Klebsiella pneumoniae. Briefly: Antibacterial activity against Klebsiella pneumoniae ATCC 13883 after 6 to 8 hrs by bacterial proliferation assay. The format is functional, organism-based. In a few lines:
(§2)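 Bacterial growth inhibition in liquid culture. The highest concentration tested was 100 µM. The mean was back-calculated from the average log value. Values above the top concentration were set 0.1 log unit higher.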

A further series concerns Acinetobacter baumannii. Briefly: Antibacterial activity against Acinetobacter baumannii ATCC 19606 after 24 hrs by bacterial proliferation assay. As to conditions: ATCC 19606 = CIP 70.34 = JCM 6841, 24 h. Format: functional, organism-based. In a few lines:
as §2

Another series deals with Pseudomonas aeruginosa. Put plainly: Antibacterial activity against Pseudomonas aeruginosa ATCC 10145 after 24 hrs by bacterial proliferation assay. The format is functional, organism-based. As to conditions: ATCC 10145, 24 h. In a few lines:
as §2

The subject of a further series is Enterobacter cloacae. Put plainly: Antibacterial activity against Enterobacter cloacae subsp. cloacae ATCC 13047 after 24 hrs by bacterial proliferation assay. The format is functional, organism-based. As to conditions: subsp. cloacae ATCC 13047, 24 h. In a few lines:
as §2

A short description of series [7]: Cytotoxicity against human THLE3 cells assessed as reduction in cell viability after 48 hrs by Alamar Blue reporter assay. As to conditions: for CC50: 48 h. A general note: Resazurin is reduced to fluorescent resorufin, in cell work by metabolically active cells.
The test system of a further series is HEK293. Put plainly: (§3) Cytotoxicity against HEK293 cells assessed as reduction in cell viability after 48 hrs by Alamar Blue reporter assay. As to conditions: human, hek293, 48 h.
In series [8] the test system is Staphylococcus aureus. Briefly: Ratio of EC50 for bactericidal activity against Staphylococcus aureus Rosenbach ATCC 25923 in biofilms to EC50 for planktonic growth of Staphylococcus aureus Rosenbach ATCC 25923. Format: functional.
Series [9] has as its system Staphylococcus aureus. Briefly: Antibiofilm activity against Staphylococcus aureus Rosenbach ATCC 25923 after 24 hrs by crystal-violet based UV-Vis spectroscopy. The format is functional, organism-based. As to conditions: Rosenbach ATCC 25923, 24 h. In a few lines:
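ATCC 25923 colony grown overnight in TSB at 37°C with shaking, precultured 1 h in TSB + 0.5% glucose, then diluted to OD600 0.01. Incubated stagnant at 37°C for 24 h with compound (100 µM–46 nM, 3-fold, DMSO), alongside bacteria-free baseline plates. Wells washed, crystal violet stained 15 min, developed in MeOH:AcOH:H2O, A595.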

The subject of series [10] is Staphylococcus aureus. Put plainly: Bactericidal activity against Staphylococcus aureus Rosenbach ATCC 25923 in biofilms preincubated for 24 hrs followed by compound wash out and measured after 24 hrs. Format: functional, organism-based. In a few lines: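 ATCC 25923 preculture (TSB + 0.5% glucose, OD600 0.01) grown stagnant 24 h at 37°C to form biofilm, without compound. Wells washed 3× with PBS, then fresh TSB added with compound (100 µM–46 nM, 3-fold, DMSO) for 24 h at 37°C. Washed again, then recovered in fresh TSB 24 h at 37°C.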

In series [11] the test system is Staphylococcus aureus. Put plainly: Bactericidal activity against planktonic growth of Staphylococcus aureus Rosenbach ATCC 25923 preincubated for 24 hrs followed by compound wash out and measured after 24 hrs. The format is functional, organism-based.
The nature of series [12]: Therapeutic index, ratio of CC50 for human THLE3 cells to EC50 for methicillin-resistant Staphylococcus aureus ATCC BAA-44. Format: toxicity. As to conditions: read-out: Ratio CC50/EC50. In a few lines:
(§4)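 Ratio of human-cell CC50 to MRSA (ATCC BAA-44) EC50. […] EC50 comes from inhibition of MRSA proliferation in liquid culture. Replicate values were log-transformed, screened for outliers (ROUT, Q 10%), then averaged and back-calculated. Values above 100 µM were entered as 126 µM.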

Series [13] is described as follows: Therapeutic index, ratio of CC50 for HEK293 cells to EC50 for methicillin-resistant Staphylococcus aureus ATCC BAA-44. Format: toxicity. As to conditions: human, read-out: Ratio CC50/EC50. In a few lines: as §4
The target of another series is HSP60/HSP10 (Homo sapiens, UniProt P10809). Put plainly: Inhibition of human N-terminal octa-His-tagged HSP60 expressed in Escherichia coli Rosetta(DE3) pLysS/human HSP10 expressed in Escherichia coli Rosetta(DE3) assessed as reduction in HSP60/HSP10-mediated denatured MDH refolding after 40 to 60 mins by spectrometric analysis. In a few lines: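 Human HSP60/10 refolding of denatured MDH, run the same way as the GroEL/ES-dMDH assay. A binary complex of chaperonin and denatured MDH is formed, and refolding is started with ATP and HSP10. MDH activity is the read-out. DMSO is the negative control. IC50 values from replicate curves are log-averaged after ROUT outlier screening.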
Sequence of HSP60/HSP10 (P10809 whole entry): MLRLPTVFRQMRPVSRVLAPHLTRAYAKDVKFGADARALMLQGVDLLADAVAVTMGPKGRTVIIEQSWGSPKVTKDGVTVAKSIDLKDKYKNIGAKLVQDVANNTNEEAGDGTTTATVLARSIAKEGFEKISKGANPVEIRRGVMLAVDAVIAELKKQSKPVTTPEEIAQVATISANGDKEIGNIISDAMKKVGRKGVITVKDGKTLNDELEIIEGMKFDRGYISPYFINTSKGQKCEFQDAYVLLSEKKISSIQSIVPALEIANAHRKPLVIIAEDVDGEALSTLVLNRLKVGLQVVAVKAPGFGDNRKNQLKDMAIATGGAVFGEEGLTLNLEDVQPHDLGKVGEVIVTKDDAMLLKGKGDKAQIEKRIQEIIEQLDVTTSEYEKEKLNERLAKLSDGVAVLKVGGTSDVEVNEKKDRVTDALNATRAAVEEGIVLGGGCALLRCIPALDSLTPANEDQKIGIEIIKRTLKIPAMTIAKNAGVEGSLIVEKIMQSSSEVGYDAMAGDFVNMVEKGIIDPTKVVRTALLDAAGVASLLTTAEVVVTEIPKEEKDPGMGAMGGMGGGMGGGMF
Sequence of HSP60/HSP10 (P61604 whole entry, further chain): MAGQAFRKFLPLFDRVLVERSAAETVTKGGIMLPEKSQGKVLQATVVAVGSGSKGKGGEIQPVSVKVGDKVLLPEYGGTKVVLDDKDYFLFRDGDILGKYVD

The nature of series [14]: as §3. As to conditions: human, HEK293 cells.
The test system of series [15] is Staphylococcus aureus. Put plainly: Antibacterial activity against methicillin-resistant Staphylococcus aureus ATCC BAA-44 precultured for 24 hrs passage with compound followed by subculture in presence of compound for 12 days serial passage. The format is functional, organism-based. In a few lines: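 Cells from the first well with OD600 >0.2 were sub-cultured 24 h in a fresh compound dilution series. Serial passage ran for 12 days, with EC50 determined after each passage. Averages are from triplicate analyses.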

T1 sequence (P0A6F5 whole entry, looked up): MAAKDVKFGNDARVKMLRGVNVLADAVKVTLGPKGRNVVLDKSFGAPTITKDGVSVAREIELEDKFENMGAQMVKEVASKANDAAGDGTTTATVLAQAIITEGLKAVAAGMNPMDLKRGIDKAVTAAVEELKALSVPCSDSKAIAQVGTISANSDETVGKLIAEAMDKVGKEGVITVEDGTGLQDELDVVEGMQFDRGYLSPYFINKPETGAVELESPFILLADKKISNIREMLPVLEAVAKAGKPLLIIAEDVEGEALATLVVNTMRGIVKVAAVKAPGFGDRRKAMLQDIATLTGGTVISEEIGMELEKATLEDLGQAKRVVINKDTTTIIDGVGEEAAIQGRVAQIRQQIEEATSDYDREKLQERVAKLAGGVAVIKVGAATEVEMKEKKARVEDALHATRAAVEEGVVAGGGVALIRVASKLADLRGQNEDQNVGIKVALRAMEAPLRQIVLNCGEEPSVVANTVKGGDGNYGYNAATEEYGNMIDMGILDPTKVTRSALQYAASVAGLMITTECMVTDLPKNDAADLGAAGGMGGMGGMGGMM

Broadly, the IC50 is the concentration needed to halve the response being measured. A word on the EC50: it is the concentration giving half of the maximal effect. Read a high EC50 as a need for much substance. What is called CC50 is the concentration that lowers cell viability or growth by half. In the case of `O=C(Nc1ccc(Sc2nc3ccccc3s2)cc1)c1cc(Br)cc(Br)c1O`, the IC50 on E. coli GroEL/ES [1] was 2.7 µM; at E. coli GroEL/ES [2], 1.3 µM; in series [4], over 100 µM; in series [5], 8.4 µM. The EC50 with Staphylococcus aureus [3] is 0.44 µM; in the series on Enterococcus faecium, 0.88 µM; in the series with Staphylococcus aureus [6], 0.52 µM; in the series with Klebsiella pneumoniae it was over 100 µM; with Acinetobacter baumannii it was over 100 µM; with Pseudomonas aeruginosa it was over 100 µM. The EC50 was over 100 µM with Enterobacter cloacae, 0.54 µM in the series on Staphylococcus aureus [9], 2.3 µM with Staphylococcus aureus [10] and 0.44 µM in the series on Staphylococcus aureus [11]. Also, the CC50 in [7] is 20 µM; in the series on HEK293, 66 µM. Also, in the series with Staphylococcus aureus [8], the “Ratio EC50” value is reported as 5 - 15. Besides, the selectivity ratio in [12] and in series [13] was over 50 each time.
Turning to `CCCCCCCCCC(=O)N[C@@H](Cc1c[nH]c2ccccc12)C(=O)NC(CC(N)=O)C(=O)N[C@@H](CC(=O)O)C(=O)N[C@@H]1C(=O)NCC(=O)N[C@@H](CCCN)C(=O)N[C@@H](CC(=O)O)C(=O)N[C@H](C)C(=O)N[C@@H](CC(=O)O)C(=O)NCC(=O)N[C@H](CO)C(=O)N[C@@H]([C@H](C)CC(=O)O)C(=O)N[C@@H](CC(=O)c2ccccc2N)C(=O)O[C@@H]1C` (single isomer, unassigned) [DAPTOMYCIN], the concentration for half-maximal inhibition (IC50) at E. coli GroEL/ES [1] is over 100 µM; at E. coli GroEL/ES [2], over 100 µM; in series [4] it was over 100 µM; in [5], over 63 µM; on HSP60/HSP10, over 100 µM. Also, the EC50 in the series on Staphylococcus aureus [3] was 0.68 µM; in the series with Enterococcus faecium it was 9.2 µM; with Staphylococcus aureus [6] it was 1 µM; in the series with Klebsiella pneumoniae it was over 100 µM; in the series on Acinetobacter baumannii, over 100 µM; in the series on Pseudomonas aeruginosa, over 100 µM. The molecule also came in with an EC50 with Enterobacter cloacae of over 100 µM. In addition, the CC50 at 48 h in series [7] (THLE3 cells) and in series [14] was over 100 µM throughout.
Consider `O=C(Nc1cccc(Cl)c1)c1cc(Br)ccc1O`, for which the IC50 at E. coli GroEL/ES [1] is over 100 µM; on E. coli GroEL/ES [2], over 100 µM; in series [4], over 100 µM; in series [5], over 63 µM; on HSP60/HSP10, over 100 µM. The EC50 in the series on Staphylococcus aureus [3] was 0.46 µM; in the series on Enterococcus faecium it was over 100 µM; in the series with Staphylococcus aureus [6] it was 0.53 µM; with Klebsiella pneumoniae, over 100 µM; in the series with Acinetobacter baumannii it was over 100 µM; with Pseudomonas aeruginosa, over 100 µM. In addition, the EC50 in the series with Enterobacter cloacae is over 100 µM; in the series with Staphylococcus aureus [9] it was 0.44 µM; in the series with Staphylococcus aureus [10] it was 6.9 µM; in the series with Staphylococcus aureus [11], 0.46 µM. Besides, the figures for the CC50 (in [7]; in the series on HEK293) were 4.1 µM and 15 µM, respectively. In the series on Staphylococcus aureus [15], the result was Active. Moreover, the “Ratio EC50” value in the series on Staphylococcus aureus [8] is 5 - 15.
For `O=C(Nc1ccc(Sc2nc3ccccc3s2)c(Cl)c1)c1cc(Br)cc(Br)c1O`, the figures for the IC50 (at E. coli GroEL/ES [2]; in [4]; in [5]) were 1.5 µM, over 100 µM and 6.8 µM, respectively. Moreover, the EC50 in the series with Staphylococcus aureus [3] was 0.36 µM; in the series on Enterococcus faecium, 0.52 µM; with Staphylococcus aureus [6], 0.55 µM; in the series with Klebsiella pneumoniae, over 100 µM; in the series with Acinetobacter baumannii, 66 µM; in the series on Pseudomonas aeruginosa it was over 100 µM. In addition, the EC50 with Enterobacter cloacae is over 100 µM; with Staphylococcus aureus [9], 0.72 µM; with Staphylococcus aureus [10], 2.4 µM; with Staphylococcus aureus [11], 0.36 µM. For the same molecule, the CC50 was determined as 14 µM in series [7] and 76 µM with HEK293. Besides, in the series with Staphylococcus aureus [15], the result was Active. For the same molecule, the “Ratio EC50” value with Staphylococcus aureus [8] is 5 - 15. Also, the selectivity ratio in [12] and in series [13] was over 50 throughout.
